Measured values published in ChEMBL document CHEMBL3102784, “Salicylanilide diethyl phosphates: synthesis, antimicrobial activity and cytotoxicity” (Bioorg Med Chem, 2014).
Converted amounts (≈) assume the structure as drawn. The source made the active and inactive calls. The calls are words filed in the database; no cut-off is given here.

Key:
HepG2 = test: Cytotoxicity against human HepG2 cells after 24 hrs by CellTiter assay; assay type: cell-based; details: HepG2, 24 h
In short: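 HepG2 cells (passage 27–33) in MEM with 10% FBS, L-glutamine and NEAA, seeded at 1×10^4 per well. Treated next day with compounds at 0.1–100 µM (or 0.1–25 µmol/L), triplicates, <1% DMSO, for 24 h at 37 °C, 5% CO2. MTS reagent added for 2 h, absorbance read at 490 nm. IC50 taken against untreated (100%) and 10% DMSO (0%) controls.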

Staphylococcus aureus [1] = test: Antibacterial activity against methicillin-resistant Staphylococcus aureus H 5996/08 after 24 hrs by broth microdilution method; assay type: functional; details: H 5996/08, 24 h
In short: (§1)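 Broth microdilution in Mueller–Hinton broth, compounds dissolved in DMSO, tested over a dilution series from 500 downward. MIC taken as ≥95% growth reduction (IC95) versus drug-free control. Benzylpenicillin comparator. Readings at 24 and 48 h.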

Mycobacterium avium [2] = test: Antimycobacterial activity against isoniazid, rifampicin, ethambutol and ofloxacin-resistant Mycobacterium avium My 330/88 after 21 days; assay type: functional; details: My 330/88, 504 h
In short: (§2)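 Micromethod MIC in Šula's semisynthetic medium at 37 °C. Compounds added in DMSO at 1000 down to 0.032 µmol/L. Isoniazid standard in sterile water at 0.5–250 µmol/L. Inocula: H37Rv 10^3, M. avium 10^5, M. kansasii 10^4. Read at 14 and 21 d, plus 7 d for M. kansasii.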

Staphylococcus aureus [3] = test: Antibacterial activity against Staphylococcus aureus CCM 4516/08 after 48 hrs by broth microdilution method; assay type: functional; details: CCM 4516/08, 48 h; in short: as §1
[4] = test system: Staphylococcus epidermidis; test: Antibacterial activity against Staphylococcus epidermidis H 6966/08 after 48 hrs by broth microdilution method; assay type: functional; details: H 6966/08, 48 h; in short: as §1
Mycobacterium kansasii [5] = test: Antimycobacterial activity against Mycobacterium kansasii My 235/80 after 7 days; assay type: functional; details: My 235/80, 168 h; in short: as §2
[6] = test system: Mycobacterium tuberculosis; test: Antimycobacterial activity against Mycobacterium tuberculosis H37Rv My 331/88 after 21 days; assay type: functional; details: H37Rv My 331/88, 504 h; in short: as §2
Mycobacterium kansasii [7] = test: Antimycobacterial activity against Mycobacterium kansasii My 235/80 after 21 days; assay type: functional; details: My 235/80, 504 h; in short: as §2
[8] = test system: Trichophyton mentagrophytes; test: Antifungal activity against Trichophyton mentagrophytes 445 after 72 hrs by broth microdilution method; assay type: functional; details: Trichophyton mentagrophytes, 445, 72 h
In short: (§3)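 Filamentous dermatophyte tested by broth microdilution in RPMI 1640 with glutamine, fluconazole as reference. Value expressed as IC50 relative to growth control. Read at 72 and 120 h.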

Trichosporon asahii [9] = test: Antifungal activity against Trichosporon asahii 1188 after 24 hrs by broth microdilution method; assay type: functional; details: Trichosporon asahii, 1188, 24 h
In short: (§4)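 Broth microdilution in RPMI 1640 with glutamine, fluconazole as reference. For yeasts, MIC is ≥80% growth reduction (IC80) versus control. For filamentous fungi, the value is expressed as IC50. Readings at 24 and 48 h.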

Mycobacterium kansasii [10] = test: Antimycobacterial activity against Mycobacterium kansasii My 235/80 after 14 days; assay type: functional; details: My 235/80, 336 h; in short: as §2
Aspergillus fumigatus [11] = test: Antifungal activity against Aspergillus fumigatus 231 after 48 hrs by broth microdilution method; assay type: functional; details: Aspergillus fumigatus, 231, 48 h; in short: as §4
Pseudomonas aeruginosa = test: Antibacterial activity against Pseudomonas aeruginosa CCM 1961 at 500 micromol/L after 24 to 48 hrs by broth microdilution method; assay type: functional, organism-based; in short: as §1
Candida albicans [12] = test: Antifungal activity against Candida albicans ATCC 44859 after 48 hrs by broth microdilution method; assay type: functional; details: ATCC 44859, 48 h; in short: as §4
Mycobacterium avium [13] = test: Antimycobacterial activity against isoniazid, rifampicin, ethambutol and ofloxacin-resistant Mycobacterium avium My 330/88 after 14 days; assay type: functional; details: My 330/88, 336 h; in short: as §2
[14] = test system: Trichophyton mentagrophytes; test: Antifungal activity against Trichophyton mentagrophytes 445 after 120 hrs by broth microdilution method; assay type: functional; details: Trichophyton mentagrophytes, 445, 120 h; in short: as §3
Escherichia coli = test: Antibacterial activity against Escherichia coli CCM 4517 at 500 micromol/L after 24 to 48 hrs by broth microdilution method; assay type: functional, organism-based; in short: as §1
Nakaseomyces glabratus = test: Antifungal activity against Candida glabrata 20/I at 500 micromol/L after 24 to 48 hrs by broth microdilution method; assay type: functional, organism-based; in short: as §4
Staphylococcus aureus [15] = test: Antibacterial activity against Staphylococcus aureus CCM 4516/08 after 24 hrs by broth microdilution method; assay type: functional; details: CCM 4516/08, 24 h; in short: as §1
Klebsiella pneumoniae [16] = test: Antibacterial activity against ESBL-positive Klebsiella pneumoniae J 14368/08 at 500 micromol/L after 24 to 48 hrs by broth microdilution method; assay type: functional, organism-based; in short: as §1
[17] = test system: Mycobacterium tuberculosis; test: Antimycobacterial activity against Mycobacterium tuberculosis H37Rv My 331/88 after 14 days; assay type: functional; details: H37Rv My 331/88, 336 h; in short: as §2
Mycobacterium kansasii [18] = test: Antimycobacterial activity against Mycobacterium kansasii 6509/96 after 21 days; assay type: functional; details: 6509/96, 504 h; in short: as §2
Lichtheimia corymbifera [19] = test: Antifungal activity against Absidia corymbifera 272 after 24 hrs by broth microdilution method; assay type: functional; details: Lichtheimia corymbifera, 272, 24 h; in short: as §4
Lichtheimia corymbifera [20] = test: Antifungal activity against Absidia corymbifera 272 after 48 hrs by broth microdilution method; assay type: functional; details: Lichtheimia corymbifera, 272, 48 h; in short: as §4
Mycobacterium kansasii [21] = test: Antimycobacterial activity against Mycobacterium kansasii 6509/96 after 14 days; assay type: functional; details: 6509/96, 336 h; in short: as §2
Aspergillus fumigatus [22] = test: Antifungal activity against Aspergillus fumigatus 231 after 24 hrs by broth microdilution method; assay type: functional; details: Aspergillus fumigatus, 231, 24 h; in short: as §4
Klebsiella pneumoniae [23] = test: Antibacterial activity against Klebsiella pneumoniae D 11750/08 at 500 micromol/L after 24 to 48 hrs by broth microdilution method; assay type: functional, organism-based; in short: as §1
[24] = test system: Staphylococcus epidermidis; test: Antibacterial activity against Staphylococcus epidermidis H 6966/08 after 24 hrs by broth microdilution method; assay type: functional; details: H 6966/08, 24 h; in short: as §1
Mycobacterium kansasii [25] = test: Antimycobacterial activity against Mycobacterium kansasii 6509/96 after 7 days; assay type: functional; details: 6509/96, 168 h; in short: as §2
Candida albicans [26] = test: Antifungal activity against Candida albicans ATCC 44859 after 24 hrs by broth microdilution method; assay type: functional; details: ATCC 44859, 24 h; in short: as §4
Candida tropicalis = test: Antifungal activity against Candida tropicalis 156 at 500 micromol/L after 24 to 48 hrs by broth microdilution method; assay type: functional, organism-based; in short: as §4
Enterococcus sp. = test: Antibacterial activity against Enterococcus sp. J 14365/08 at 500 micromol/L after 24 to 48 hrs by broth microdilution method; assay type: functional, organism-based; in short: as §1
Staphylococcus aureus [27] = test: Antibacterial activity against methicillin-resistant Staphylococcus aureus H 5996/08 after 48 hrs by broth microdilution method; assay type: functional; details: H 5996/08, 48 h; in short: as §1
Pichia kudriavzevii [28] = test: Antifungal activity against Candida krusei E28 after 48 hrs by broth microdilution method; assay type: functional; details: E28, 48 h; in short: as §4
Pichia kudriavzevii [29] = test: Antifungal activity against Candida krusei E28 after 24 hrs by broth microdilution method; assay type: functional; details: E28, 24 h; in short: as §4
Trichosporon asahii [30] = test: Antifungal activity against Trichosporon asahii 1188 after 48 hrs by broth microdilution method; assay type: functional; details: Trichosporon asahii, 1188, 48 h; in short: as §4

SMILES | IC50 (HepG2) [µM] | MIC95 (Staphylococcus aureus [1]) [µM] | MIC (Mycobacterium avium [2]) [µM] | MIC95 (Staphylococcus aureus [3]) [µM] | MIC95 [4] [µM] | MIC (Mycobacterium kansasii [5]) [µM] | MIC [6] [µM] | MIC (Mycobacterium kansasii [7]) [µM] | MIC50 [8] [µM] | MIC80 (Trichosporon asahii [9]) [µM] | MIC (Mycobacterium kansasii [10]) [µM] | MIC50 (Aspergillus fumigatus [11]) [µM] | Activity (Pseudomonas aeruginosa) | MIC80 (Candida albicans [12]) [µM] | MIC (Mycobacterium avium [13]) [µM] | MIC50 [14] [µM] | Activity (Escherichia coli) | Activity (Nakaseomyces glabratus) | MIC95 (Staphylococcus aureus [15]) [µM] | Activity (Klebsiella pneumoniae [16]) | other results
CCOP(=O)(OCC)Oc1ccc(Br)cc1C(=O)Nc1cccc(F)c1 | 5.54 | 250 (≈ 112 µg/mL) | 32 (≈ 14.3 µg/mL) | 250 (≈ 112 µg/mL) | 250 (≈ 112 µg/mL) | 8 (≈ 3.57 µg/mL) | 8 (≈ 3.57 µg/mL) | 16 (≈ 7.14 µg/mL) | 62.5 (≈ 27.9 µg/mL) | > 500 | 16 (≈ 7.14 µg/mL) | > 500 | inactive | > 500 | 32 (≈ 14.3 µg/mL) | 62.5 (≈ 27.9 µg/mL) | inactive | inactive | 125 (≈ 55.8 µg/mL) | inactive | MIC [17]: 8 µM (≈ 3.57 µg/mL); MIC (Mycobacterium kansasii [18]): 16 µM (≈ 7.14 µg/mL); MIC50 (Lichtheimia corymbifera [19]): > 500 µM; MIC50 (Lichtheimia corymbifera [20]): > 500 µM; MIC (Mycobacterium kansasii [21]): 16 µM (≈ 7.14 µg/mL); MIC50 (Aspergillus fumigatus [22]): > 500 µM; Activity (Klebsiella pneumoniae [23]): inactive; MIC95 [24]: 250 µM (≈ 112 µg/mL); MIC (Mycobacterium kansasii [25]): 8 µM (≈ 3.57 µg/mL); MIC80 (Candida albicans [26]): > 500 µM; Activity (Candida tropicalis): inactive; Activity (Enterococcus sp.): inactive; MIC95 (Staphylococcus aureus [27]): 250 µM (≈ 112 µg/mL); MIC80 (Pichia kudriavzevii [28]): > 500 µM; MIC80 (Pichia kudriavzevii [29]): > 500 µM; MIC80 (Trichosporon asahii [30]): > 500 µM
CCOP(=O)(OCC)Oc1cc(Cl)ccc1C(=O)Nc1cccc(Br)c1 | 8.07 | 250 (≈ 116 µg/mL) | 16 (≈ 7.4 µg/mL) | 500 (≈ 231 µg/mL) | 250 (≈ 116 µg/mL) | 4 (≈ 1.85 µg/mL) | 4 (≈ 1.85 µg/mL) | 8 (≈ 3.7 µg/mL) | > 500 | > 500 | 8 (≈ 3.7 µg/mL) | > 500 | inactive | > 500 | 16 (≈ 7.4 µg/mL) | > 500 | inactive | inactive | 125 (≈ 57.8 µg/mL) | inactive | MIC [17]: 4 µM (≈ 1.85 µg/mL); MIC (Mycobacterium kansasii [18]): 8 µM (≈ 3.7 µg/mL); MIC50 (Lichtheimia corymbifera [19]): > 500 µM; MIC50 (Lichtheimia corymbifera [20]): > 500 µM; MIC (Mycobacterium kansasii [21]): 8 µM (≈ 3.7 µg/mL); MIC50 (Aspergillus fumigatus [22]): > 500 µM; Activity (Klebsiella pneumoniae [23]): inactive; MIC95 [24]: 125 µM (≈ 57.8 µg/mL); MIC (Mycobacterium kansasii [25]): 8 µM (≈ 3.7 µg/mL); MIC80 (Candida albicans [26]): > 500 µM; Activity (Candida tropicalis): inactive; Activity (Enterococcus sp.): inactive; MIC95 (Staphylococcus aureus [27]): 500 µM (≈ 231 µg/mL); MIC80 (Pichia kudriavzevii [28]): > 500 µM; MIC80 (Pichia kudriavzevii [29]): > 500 µM; MIC80 (Trichosporon asahii [30]): > 500 µM
